Compound activity (PubChem BioAssay)
In the library only some 4.8% were active in any assay of this set; here they are far more common.
FLuc inhib CS – inhibits firefly luciferase, flagging false hits in luciferase inhibition screens; inhibition, % at 10 µM; ATPLite firefly luciferase biochemical luminescence, 10 min; AID 1006; actives 1.5% (n = 200,000); P08659;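 active = inhibition above about 50% when tested at 10 µM, limit read from the data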
STAT1 act – activators of IFN-gamma induced STAT1 signaling; NIH 3T3 STAT1-luciferase reporter, luminescence; 100% = IFN-gamma alone, no compound; activation (% of control), % at 5.5 µM; actives 2.6% (n = 200,000);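 active = activation above the screen-wide mean activation plus 3 SD, cut at about 130% in these data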
NF-kB neuron act – NF-kB expression increase, human neuronal cells; NF-kB reporter expression; stronger effect = higher value; fold change at 12.5 µM; actives 1.6% (n = 190,000); AID 1239; in the data active = fold change above about 3.3
APP 5'UTR act – activates APP 5'UTR luciferase reporter; SH-SY5Y APP 5'UTR luciferase reporter, luminescence; zero percent = DMSO vehicle wells; activation, % at 2 µM; actives 1% (n = 190,000); AID 1276;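 active = activation above a set limit, based on mean plus 3 SD of controls, cut at about 140% in these data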
FLuc stim CS – firefly luciferase counter-screen for stimulation assays. 200,000 tested, under 10 active. ATPlite luciferase biochemical, luminescence, 10 min; 0 = ATP-free wells, 1 = DMSO control. activation factor at 10 µM. P08659;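 active = luciferase activation factor, scaled between plate controls, of at least 2 with compound at 10 µM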
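Material: Luciferase/luciferin reagent mix | Doses: Test compounds dosed from 2 mM stocks in 100% DMSO | Timing: 10 min incubation after luciferase reagent addition, room temperature | Measured by: Luminescence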
APP transl inh – APP translation inhibition. SH-SY5Y APP 5'UTR-luciferase reporter, luminescence. inhibition, % at 2 µM. actives 0.82% (n = 190,000). AID 1285;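 active = inhibition above a set limit, derived from the sample mean plus 3 SD, cut at about 45% in these data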
STAT1 activ conf – STAT1 activation, confirmation assay | actives 97% (n = 1,200) | activation (% of control), % at 5.7 µM | AID 1262 | NIH 3T3 STAT1-luciferase reporter, IFN-gamma potentiation, luminescence; 100% = IFN-gamma EC80 alone, no compound | shares compounds with STAT1 act;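 active = activation above a set limit carried over from the earlier primary STAT1 screen, cut at about 140% in these data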
NFkB act STAT1ct – activates NF-kappaB, counter-screen to STAT1 activators; activation (% of control), % at 5.7 µM; shares compounds with STAT1 act; actives 43% (n = 1,200); HEK293T NF-kB luciferase reporter, TNF-alpha stimulated, luminescence; 100% = TNF-alpha with vehicle only;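 active = activation above the mean of solvent-only control wells plus 3 SD, set per campaign, cut at about 130% in these data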;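 also: TNF-alpha given at a submaximal dose yielding about 80% of full reporter signal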
STAT3 act 2 – activates human STAT3, counter-screen to STAT1 activators; shares compounds with STAT1 act; U3A cells STAT3-luciferase reporter, IL-6, luminescence; cells lack STAT1; 100 = IL-6 alone, no compound effect; activation (% of control), % at 5.7 µM; actives 46% (n = 1,200); AID 1316;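 active = activation above the solvent-only control well mean plus 3 SD, set per plate batch, cut at about 110% in these data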;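 also: higher means more STAT3 reporter activation so hits are non-selective activators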
Numbers stand for hits; 0 = inactive; - = not tested or not shown.

SMILES | FLuc inhib CS | STAT1 act | NF-kB neuron act | APP 5'UTR act | FLuc stim CS | APP transl inh | STAT1 activ conf | NFkB act STAT1ct | STAT3 act 2
COc1cc(C=C2C(=O)NC(=O)NC2=O)ccc1OCc1ccc([N+](=O)[O-])cc1 | 52 | 152 | 3.4 | 0 | 0 | 0 | 175 | 136 | 122
COc1cccc(N2C(=O)NC(=O)/C(=C/c3ccc4c(c3)Cc3ccccc3-4)C2=O)c1 | 0 | 131 | 0 | 0 | 0 | 0 | - | - | -
Cc1nn(Cc2ccccc2Cl)c(C)c1C(=O)OCC(=O)N1CC(C)OC(C)C1 (configuration not stated) | 0 | 0 | 0 | 0 | 0 | 0 | - | - | -
COc1ccc(-c2cc(=NCCC(=O)O)c3cc(C)ccc3o2)cc1 | 0 | 153 | 3.7 | 145 | 0 | 0 | 154 | 0 | 0
N#Cc1cc2c(nc1SCC(=O)Nc1cc(Cl)ccc1Cl)C1CCN2CC1 | 0 | 0 | 0 | 0 | 0 | 0 | - | - | -
COc1ccc(-c2cc(=Nc3ccccc3)c3cc(C)ccc3o2)cc1 | 0 | 165 | 8.6 | 0 | 0 | 0 | 143 | 0 | 0
O=C(c1cc2c(s1)-c1ccccc1OC2)N1CCC2(CC1)OCCO2 | 0 | 158 | 3.9 | 142 | 0 | 0 | 196 | 134 | 119
CCCCCCOc1ccc(CN2CCN(CC)CC2)cc1 | 0 | 0 | 0 | 145 | 0 | 0 | - | - | -
COc1ccc(-c2cc(=O)c3c(OC)c(OC)c(OC)cc3o2)cc1 | 0 | 0 | 0 | 0 | 0 | 0 | - | - | -
O=C1NC(=O)C(=Cc2ccc(Oc3ccc([N+](=O)[O-])cc3)cc2)C(=O)N1 | 0 | 0 | 0 | 0 | 0 | 0 | - | - | -
O=P(/C(=N/O)N1CCOCC1)(N1CCOCC1)N1CCOCC1 | 0 | 0 | 0 | 0 | 0 | 0 | - | - | -
